Assay results as given in ChEMBL document CHEMBL5303300, “EUbOPEN Chemogenomics Library - Multiplex” (2023).
Values joined by “and” are separate entries in the source; they are usually repeats but may differ in a detail not shown here. Equal values may be shown once.

System: Fibroblast
Assay: Multiplex assay against human fibroblast
Assay type: toxicity, cell-based
Settings: number of replicates 2
Summary of the method: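 Cells were classed with CellPathfinder machine-learning gating, first as Hoechst high-intensity objects or normal cells, then (normal cells) as healthy, pyknosed or fragmented nuclei, and finally (pyknosed cells) as mitotic or apoptotic. Staining of live cells at seeding used Hoechst33342, BioTracker Green Microtubule Cytoskeleton Dye, MitoTracker Red and Annexin V Alexa Fluor 680, with imaging on a CQ1 microscope at 37°C and 5% CO2 after compound addition. Tubulin, mitochondrial-mass and membrane-permeability phenotypes are per cents of healthy-nucleus cells.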

[1] = 12 h, 1 µM, compound concentration 1 uM
[2] = 12 h, 10 µM, compound concentration 10 uM
[3] = 24 h, 1 µM, compound concentration 1 uM
[4] = 24 h, 10 µM, compound concentration 10 uM
[5] = 48 h, 1 µM, compound concentration 1 uM
[6] = 48 h, 10 µM, compound concentration 10 uM

CC1=C(C)C(=O)C(C(C)(C)CC(=O)N(CCCCSC[C@H]2O[C@@H](n3cnc4c(N)ncnc43)[C@H](O)[C@@H]2O)Cc2cccc(-c3ccc(Cl)cc3)c2)=C(C)C1=O
Population Apoptotic (%) [1]: 43% and 35% | Population Fragmented Nuclei (%) [1]: 13% and 7% | Population Healthy Nuclei (%) [1]: 72% and 77% | Population Hoechst High Intensity Objects (%) [1]: 0% | Population Membrane Permeable-Phenotype (%) [1]: 1% and 6% | Population Mitochondria Different-Phenotype (%) [1]: 0% and 1% | Population Mitotic Cells (%) [1]: 56% and 64% | Population Normal (%) [1]: 100% | Population Pyknosed Nuclei (%) [1]: 14% | Population Tubulin-Different-Phenotype (%) [1]: 34% and 18% | Total Cell Count [1]: 228 and 306 | Population Apoptotic (%) [2]: 36% and 30% | Population Fragmented Nuclei (%) [2]: 11% and 17% | Population Healthy Nuclei (%) [2]: 76% and 62% | Population Hoechst High Intensity Objects (%) [2]: 0% and 1% | Population Membrane Permeable-Phenotype (%) [2]: 18% and 15% | Population Mitochondria Different-Phenotype (%) [2]: 4% and 3% | Population Mitotic Cells (%) [2]: 63% and 69% | Population Normal (%) [2]: 100% and 99% | Population Pyknosed Nuclei (%) [2]: 11% and 19% | Population Tubulin-Different-Phenotype (%) [2]: 73% and 74% | Total Cell Count [2]: 186 and 201 | Population Apoptotic (%) [3]: 57% and 51% | Population Fragmented Nuclei (%) [3]: 8% and 9% | Population Healthy Nuclei (%) [3]: 85% and 79% | Population Hoechst High Intensity Objects (%) [3]: 0% | Population Membrane Permeable-Phenotype (%) [3]: 5% and 2% | Population Mitochondria Different-Phenotype (%) [3]: 2% and 1% | Population Mitotic Cells (%) [3]: 42% and 48% | Population Normal (%) [3]: 99% and 100% | Population Pyknosed Nuclei (%) [3]: 5% and 11% | Population Tubulin-Different-Phenotype (%) [3]: 24% and 12% | Total Cell Count [3]: 235 and 305 | Population Apoptotic (%) [4]: 46% and 45% | Population Fragmented Nuclei (%) [4]: 13% and 14% | Population Healthy Nuclei (%) [4]: 78% and 68% | Population Hoechst High Intensity Objects (%) [4]: 0% | Population Membrane Permeable-Phenotype (%) [4]: 4% and 8% | Population Mitochondria Different-Phenotype (%) [4]: 13% and 17% | Population Mitotic Cells (%) [4]: 53% and 54% | Population Normal (%) [4]: 100% and 99% | Population Pyknosed Nuclei (%) [4]: 8% and 17% | Population Tubulin-Different-Phenotype (%) [4]: 78% and 83% | Total Cell Count [4]: 182 and 183 | Population Apoptotic (%) [5]: 50% | Population Fragmented Nuclei (%) [5]: 12% and 13% | Population Healthy Nuclei (%) [5]: 83% and 81% | Population Hoechst High Intensity Objects (%) [5]: 0% | Population Membrane Permeable-Phenotype (%) [5]: 3% and 1% | Population Mitochondria Different-Phenotype (%) [5]: 0% | Population Mitotic Cells (%) [5]: 50% | Population Normal (%) [5]: 99% | Population Pyknosed Nuclei (%) [5]: 3% and 5% | Population Tubulin-Different-Phenotype (%) [5]: 13% and 5% | Total Cell Count [5]: 257 and 316 | Population Apoptotic (%) [6]: 71% and 65% | Population Fragmented Nuclei (%) [6]: 18% and 20% | Population Healthy Nuclei (%) [6]: 74% and 69% | Population Hoechst High Intensity Objects (%) [6]: 0% | Population Membrane Permeable-Phenotype (%) [6]: 0% and 5% | Population Mitochondria Different-Phenotype (%) [6]: 6% and 13% | Population Mitotic Cells (%) [6]: 28% and 35% | Population Normal (%) [6]: 100% | Population Pyknosed Nuclei (%) [6]: 7% and 10% | Population Tubulin-Different-Phenotype (%) [6]: 76% and 69% | Total Cell Count [6]: 197

CN(C)CC#Cc1ccc2[nH]c3c(c2c1)-c1nc(N)ncc1CCC3
Population Apoptotic (%) [1]: 30% and 35% | Population Fragmented Nuclei (%) [1]: 32% and 18% | Population Healthy Nuclei (%) [1]: 49% and 55% | Population Hoechst High Intensity Objects (%) [1]: 0% | Population Membrane Permeable-Phenotype (%) [1]: 4% and 6% | Population Mitochondria Different-Phenotype (%) [1]: 2% and 0% | Population Mitotic Cells (%) [1]: 69% and 64% | Population Normal (%) [1]: 100% | Population Pyknosed Nuclei (%) [1]: 17% and 25% | Population Tubulin-Different-Phenotype (%) [1]: 23% and 28% | Total Cell Count [1]: 293 and 186 | Population Fragmented Nuclei (%) [2]: 25% and 22% | Population Healthy Nuclei (%) [2]: 49% and 62% | Population Hoechst High Intensity Objects (%) [2]: 0% | Population Membrane Permeable-Phenotype (%) [2]: 0% and 5% | Population Mitochondria Different-Phenotype (%) [2]: 2% and 1% | Population Mitotic Cells (%) [2]: 61% and 89% | Population Normal (%) [2]: 100% and 99% | Population Pyknosed Nuclei (%) [2]: 25% and 15% | Population Tubulin-Different-Phenotype (%) [2]: 26% and 31% | Total Cell Count [2]: 228 and 378 | Population Apoptotic (%) [3]: 48% and 47% | Population Fragmented Nuclei (%) [3]: 18% and 27% | Population Healthy Nuclei (%) [3]: 65% and 60% | Population Hoechst High Intensity Objects (%) [3]: 0% | Population Membrane Permeable-Phenotype (%) [3]: 7% and 1% | Population Mitochondria Different-Phenotype (%) [3]: 0% and 4% | Population Mitotic Cells (%) [3]: 51% and 52% | Population Normal (%) [3]: 100% and 99% | Population Pyknosed Nuclei (%) [3]: 16% and 11% | Population Tubulin-Different-Phenotype (%) [3]: 25% and 26% | Total Cell Count [3]: 221 and 287 | Population Apoptotic (%) [4]: 39% and 42% | Population Fragmented Nuclei (%) [4]: 19% and 16% | Population Healthy Nuclei (%) [4]: 62% and 56% | Population Hoechst High Intensity Objects (%) [4]: 4% and 1% | Population Membrane Permeable-Phenotype (%) [4]: 4% and 1% | Population Mitochondria Different-Phenotype (%) [4]: 4% and 3% | Population Mitotic Cells (%) [4]: 60% and 57% | Population Normal (%) [4]: 95% and 98% | Population Pyknosed Nuclei (%) [4]: 17% and 26% | Population Tubulin-Different-Phenotype (%) [4]: 52% and 43% | Total Cell Count [4]: 286 and 184 | Population Apoptotic (%) [5]: 70% and 47% | Population Fragmented Nuclei (%) [5]: 25% and 32% | Population Healthy Nuclei (%) [5]: 65% and 62% | Population Hoechst High Intensity Objects (%) [5]: 1% and 2% | Population Membrane Permeable-Phenotype (%) [5]: 3% | Population Mitochondria Different-Phenotype (%) [5]: 0% | Population Mitotic Cells (%) [5]: 29% and 52% | Population Normal (%) [5]: 98% and 97% | Population Pyknosed Nuclei (%) [5]: 9% and 5% | Population Tubulin-Different-Phenotype (%) [5]: 24% and 17% | Total Cell Count [5]: 266 and 347 | Population Apoptotic (%) [6]: 68% and 64% | Population Fragmented Nuclei (%) [6]: 13% and 6% | Population Healthy Nuclei (%) [6]: 67% and 77% | Population Hoechst High Intensity Objects (%) [6]: 0% and 5% | Population Membrane Permeable-Phenotype (%) [6]: 13% and 12% | Population Mitochondria Different-Phenotype (%) [6]: 1% and 5% | Population Mitotic Cells (%) [6]: 31% and 35% | Population Normal (%) [6]: 100% and 94% | Population Pyknosed Nuclei (%) [6]: 18% and 16% | Population Tubulin-Different-Phenotype (%) [6]: 52% and 63% | Total Cell Count [6]: 153 and 185
